High-throughput results from PubChem.
SENP7 inh = SENP7 protease inhibition | inhibition, % at 5 µM | recombinant SENP7, Z-RLRGG-aminoluciferin luminescence, 40 min | 330,000 tested, 1.5% active;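 active = inhibition above about 50% at the single test dose, limit read from the data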;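 also: plate controls were DMSO with enzyme for no effect and no enzyme buffer wells for full effect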
Apaf1 inhib = human Apaf-1 inhibition | O14727 | reconstituted apoptosome caspase-3 activity, DEVD-Rh110 fluorescence | inhibition, % at 20 µM | 330,000 tested, 0.71% active | AID 489030; active = inhibition of at least 40% at 20 µM;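 also: plate controls were DMSO wells for no effect and DEVD-CHO caspase inhibitor wells for full effect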
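Material: reconstituted apoptosome with Apaf-1, cytochrome c, caspase-9, procaspase-3, dATP. Technique: Rh110 fluorescence intensity. Buffer or medium: pH 7.5 Hepes buffer with CHAPS, BSA, DTT. Times: 30 min plus 50 min, RT.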
SENP8 block-1 = inhibitors of human SENP8 protease. Q96LD8. purified SENP8, Z-RLRGG-aminoluciferin cleavage, luminescence. inhibition, % at 10 µM. 330,000 tested, 1.2% active. AID 2540; in the data active = inhibition above about 50%
Target sequence (Q96LD8 whole entry, looked up): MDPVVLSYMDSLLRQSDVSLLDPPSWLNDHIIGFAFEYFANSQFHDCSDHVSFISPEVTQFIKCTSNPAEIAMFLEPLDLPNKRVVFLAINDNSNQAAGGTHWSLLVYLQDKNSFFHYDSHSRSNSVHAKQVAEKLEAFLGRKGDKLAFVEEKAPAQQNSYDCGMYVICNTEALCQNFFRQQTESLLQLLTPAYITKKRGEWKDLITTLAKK
SENP8 block-2 = SENP8 (human) protease inhibition; recombinant SENP8, Nedd8 substrate fluorescence; 360,000 tested, 0.64% active; AID 602440; inhibition, % at 20 µM; Q96LD8; in the data active = inhibition mostly above about 40%, no sharp cut-off; inactive = mostly below about 27%
SENP6 inh = blocks the human protease SENP6; 330,000 tested, 1.8% active; Recombinant SENP6 catalytic domain, aminoluciferin luminescence; inhibition, % at 10 µM; AID 2599; Q9GZR1;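 active = inhibition above about 50% at the single tested dose, limit read from the data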;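 also: plate controls were DMSO wells with enzyme for no effect and DMSO wells lacking enzyme for full effect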
Target sequence (Q9GZR1 628-1112 limits assumed): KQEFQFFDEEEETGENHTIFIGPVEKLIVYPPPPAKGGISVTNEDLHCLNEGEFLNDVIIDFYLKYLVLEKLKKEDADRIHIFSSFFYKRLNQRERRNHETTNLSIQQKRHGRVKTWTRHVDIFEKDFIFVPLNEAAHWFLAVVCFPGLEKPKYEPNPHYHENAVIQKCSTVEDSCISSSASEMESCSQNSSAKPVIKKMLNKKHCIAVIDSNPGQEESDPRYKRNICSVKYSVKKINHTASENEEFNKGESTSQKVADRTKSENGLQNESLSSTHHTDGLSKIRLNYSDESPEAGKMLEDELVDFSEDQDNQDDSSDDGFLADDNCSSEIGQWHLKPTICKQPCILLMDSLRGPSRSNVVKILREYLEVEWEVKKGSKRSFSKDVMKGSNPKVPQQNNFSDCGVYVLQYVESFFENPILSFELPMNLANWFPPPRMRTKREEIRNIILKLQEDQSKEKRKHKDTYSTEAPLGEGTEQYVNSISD
UBC13 inh = blocks human UBC13 polyubiquitin chain formation; P61088; AID 485273; inhibition, % at 20 µM; 330,000 tested, 0.47% active; TR-FRET; in the data active = inhibition above about 45%, passing the limit was not always enough
SENP8 confirm = human SENP8 inhibition, confirmed; shares compounds with SENP7 inh; Recombinant SENP8, Z-RLRGG-aminoluciferin luminescence, 60 min; inhibition, % at 12.5 µM; 6,200 tested, 40% active;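 active = mean inhibition across replicates above about 50%, limit read from the data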
SENP6 confirm = human SENP6 inhibition, confirmed | shares compounds with SENP7 inh | recombinant SENP6, Z-RLRGG-aminoluciferin luminescence | inhibition, % at 12.5 µM | 6,200 tested, 58% active | AID 488915
SENP7 conf = human SENP7 inhibition, confirmed | inhibition, % at 12.5 µM | shares compounds with SENP7 inh | recombinant SENP7, Z-RLRGG-aminoluciferin luminescence, 40 min | AID 488917 | 6,200 tested, 69% active
Casp3 SENP sel = caspase-3 inhibition (SENP selectivity assay); 6,200 tested, 60% active; inhibition, % at 12.5 µM; purified caspase-3, Z-DEVD-aminoluciferin luminescence, 60 min; shares compounds with SENP7 inh;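 active = mean inhibition above about 50%, limit read from the data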;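 also: plate controls were enzyme with DMSO for no effect and wells without caspase-3 for full effect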
SENP luc ctr = luminescence interference (SENP counter-screen). shares compounds with SENP7 inh. Pre-incubated SENP8/Z-RLRGG-aminoluciferin, luciferase luminescence interference. inhibition, % at 12.5 µM. 6,200 tested, 39% active;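 active = mean inhibition above about 50% when retested at one dose, limit read from the data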;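 also: plate controls were DMSO wells with completed reaction for no effect and substrate without enzyme for full effect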
An asterisk follows results filed as active; · = not tested or not shown. Rows were chosen to be rich in hits. Some 3% of all compounds tested hit in one or more screens of this group.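 The calls were made as follows, unless noted: active = mean inhibition above about 50% in the one-dose retest (limit read from the data); inactive = the rest.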

SMILES	SENP7 inh	Apaf1 inhib	SENP8 block-1	SENP8 block-2	SENP6 inh	UBC13 inh	SENP8 confirm	SENP6 confirm	SENP7 conf	Casp3 SENP sel	SENP luc ctr
O=c1[nH]c2ccccc2nc1/C=C/c1ccc(Cl)cc1	72.2*	4.9	-0.6	-377.3	-10.5	1.1	1.1	2.4	1.7	4.5	1.7
COc1ccccc1/C=N/N1C(=O)c2cccc3cccc(c23)C1=O	-4.1	-10.3	-1.0	9.9	-14.5	-3.0	·	·	·	·	·
C/C(=N/NC(=O)c1ccccn1)c1ccc(O)cc1	-5.3	-1.9	-4.6	-7.7	10.5	-4.3	·	·	·	·	·
O=C(c1ccccc1)c1cc2ccccc2o1	65.5*	5.2	50.8*	26.3	74.3*	-0.4	7.8	58.1*	82.5*	52.9*	15.9
O=C(O/N=C/C1=C(Cl)c2ccccc2CC1)c1ccc(F)cc1	64.0*	4.7	-10.6	-2.5	-14.9	2.1	10.2	12.6	17.0	30.9	1.7
COc1ccc(C(=O)COC(=O)c2cccs2)cc1	99.5*	-4.1	91.7*	10.5	94.5*	2.9	94.5*	95.2*	101.7*	96.1*	92.9*
CCCc1cc(C(=O)Nc2cccc(Cl)c2)no1	92.7*	10.4	90.2*	5.3	97.5*	8.8	94.5*	95.7*	101.6*	91.7*	89.7*
COc1ccccc1C(=O)COC(=O)c1cccs1	3.1	3.6	-3.9	4.3	9.9	-9.0	·	·	·	·	·
O=C(CCc1ccccc1)Nc1sc2c(c1C(=O)O)CCCC2	0.1	-5.3	3.2	-21.4	3.3	-4.1	·	·	·	·	·
Cc1ccccc1-c1cc2nc(NCc3ccc(N(C)C)cc3)n(C)c(=O)c2s1	·	·	·	7.4	·	·	·	·	·	·	·
c1ccc(-c2nc(-c3ccncc3)no2)cc1	80.1*	8.4	57.7*	18.4	81.8*	-2.5	-29.5	-0.8	49.5	32.0	-2.4
Nc1nc2cc3c(cc2cc1C(=O)NCc1ccc(F)cc1)OCO3	·	·	·	-415.9	·	·	·	·	·	·	·
CCS(=O)(=O)N1CCN(c2ccc([N+](=O)[O-])c(NCc3ccccc3)c2)CC1	2.5	16.1	4.1	34.8	-17.0	-18.5	·	·	·	·	·
COC(=O)c1cccc(-c2noc(-c3ccccc3F)n2)c1	81.4*	-2.7	48.3	9.8	64.3*	-0.1	39.6	38.7	65.8*	56.5*	33.6
O=C(Nc1ccccc1)c1ccccc1O	5.8	-7.4	-11.7	-146.0	5.9	6.6	·	·	·	·	·
CN[C@H]1C[C@H]2c3[nH]c4ccc(-c5ccc(OC)cc5)cc4c3CCN2C(=O)[C@H]1[C@H](C)O	·	·	·	-443.2	·	·	·	·	·	·	·
Cc1cccnc1Nc1nc(-c2ccccc2)cs1	97.2*	26.1	92.3*	-6.5	96.9*	-3.6	-0.4	96.4*	101.6*	81.8*	73.9*
Cc1ccccc1-c1nnc(-c2ccccc2)o1	82.6*	2.0	82.5*	16.7	86.9*	0.7	78.4*	87.9*	97.9*	83.8*	73.5*
O=C(CSc1nnc(NC(=O)c2ccco2)s1)Nc1ccccc1F	7.6	-4.5	-0.7	-17.0	-2.2	0.7	·	·	·	·	·
O=c1[nH]c2ccc(S(=O)(=O)N3CCN(c4ccc(F)cc4)CC3)cc2o1	0.9	-23.5	54.8*	4.5	13.9	1.5	6.3	6.0	-7.3	-6.2	-2.3
COC(=O)/N=C(/Cc1ccc(OC)cc1)c1ccc(OC)cc1	94.1*	9.1	92.1*	5.8	95.7*	-0.7	97.0*	97.3*	102.2*	96.4*	89.9*
O=C(Nc1nc2ccccc2s1)c1ccc(OCC2CCCO2)cc1 (centres undefined)	77.0*	10.3	53.5*	-154.8	70.8*	11.9	42.3	73.1*	92.8*	61.7*	45.9
Cc1ccc(NC(=O)c2cc3c(s2)CCCC3)cc1	-2.0	14.9	-10.5	4.9	10.9	-6.8	·	·	·	·	·
Cc1cc(C=O)sc1[B-](F)(F)F	·	·	·	13.9	·	·	·	·	·	·	·
Cc1ccc(S(=O)(=O)CCC(=O)OCC(=O)Nc2cccc(S(=O)(=O)N3CCCCC3)c2)cc1	·	·	·	16.2	·	·	·	·	·	·	·
SMILES	SENP7 inh	Apaf1 inhib	SENP8 block-1	SENP8 block-2	SENP6 inh	UBC13 inh	SENP8 confirm	SENP6 confirm	SENP7 conf	Casp3 SENP sel	SENP luc ctr
O=C(Nc1ccc(NC(=O)c2ccco2)cc1)c1ccc2c(c1)OCO2	62.5*	-6.3	31.1	4.2	53.7*	-0.9	6.2	12.8	-3.1	8.5	3.0
C(=C\c1nc2ccccc2[nH]1)/c1ccccc1	100.0*	3.3	96.8*	-261.3	94.5*	-12.7	98.2*	99.3*	102.9*	97.7*	91.9*
CC(C)Nc1nc(NCc2ccccc2)c2sccc2n1	·	·	·	-27.3	·	·	·	·	·	·	·
CN(C)CCNc1ncnc2c1ncn2[C@H]1CN(Cc2ccncc2)C[C@@H](CO)O1	·	·	·	7.5	·	·	·	·	·	·	·
COc1cc(-c2ccc3c(=O)c4ccccc4sc3c2)cc(OC)c1OC	-9.7	20.0	-11.8	-221.2	-22.5	25.9	·	·	·	·	·
O=C(Nc1ncc([N+](=O)[O-])s1)c1cccs1	99.2*	-7.4	96.2*	19.5	97.2*	-21.8	96.3*	98.1*	102.6*	98.2*	97.6*
O=C1c2ccccc2C(=O)C1c1nccc2ccccc12	95.6*	-3.5	58.7*	34.1	97.4*	-18.0	87.4*	81.2*	98.3*	91.5*	29.1
CC1=NN(C(N)=S)C(=O)C1N=Nc1c(C)cc(C)cc1C (centres undefined)	0.5	1.4	-8.2	25.8	15.5	-31.7	·	·	·	·	·
O=C(O)C1CC(c2ccccc2)=NO1 (centres undefined)	95.3*	-19.6	0.6	5.0	-0.5	-8.4	6.4	7.2	7.9	2.4	2.3
O=c1ccnc(S/C=C/c2ccccc2)[nH]1	-1.9	-20.4	71.3*	8.9	82.6*	2.3	78.1*	73.4*	88.8*	87.1*	75.6*
COc1ccc(S(=O)(=O)NC(=O)C2(C)CCN2C(=O)COc2ccc(Cl)cc2)cc1OC (centres undefined)	·	·	·	16.5	·	·	·	·	·	·	·
